# Assay results: article PMC9558256 (ACS Omega, 2022)
# Columns and labels:
# [1] = tested on: P. falciparum resistant strain F32-ART; experiment: Antiplasmodial activity; format: cell-based; details: Plasmodium falciparum, F32, read-out: P. falciparum F32ART IC50
# How it was run: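 Test compounds screened against artemisinin-resistant P. falciparum F32-ART (selected after 144 intermittent, increasing artemisinin doses) by SYBR Green at 1 and 10 μM, in triplicate, in two independent experiments. Compounds giving around or above 50% growth inhibition at 10 μM were retested at four doses, each in triplicate, to derive IC50.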
# [2] = tested on: L. donovani intramacrophage amastigote forms (LV9); experiment: In vitro antileishmanial evaluation on intramacrophage amastigotes; format: cell-based; details: Leishmania donovani, RAW264.7, 48 h, read-out: L. donovani IC50
# How it was run: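 RAW 264.7 macrophages were infected with L. donovani LV9 axenic amastigotes at 10 parasites per macrophage. Test compound was added 24 h post-infection for 48 h, with top concentrations set from RAW 264.7 cytotoxicity. Parasite growth reduction was read by SYBR Green incorporation and IC50 derived by regression. Miltefosine served as reference drug.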
# [3] = Cytotoxicity on RAW 264.7 macrophages; format: cell-based; details: mouse
# [4] = tested on: L. donovani axenic amastigotes (LV9); experiment: In vitro antileishmanial evaluation on axenic amastigotes; format: cell-based; details: Leishmania donovani, read-out: IC50 on the axenic form of L. donovani
# [5] = Cytotoxicity on Vero cells; format: cell-based; details: African green monkey
# M. tuberculosis H37Rv = experiment: MIC determination by resazurin reduction microplate assay; format: cell-based, Mycobacterium tuberculosis; details: MIC comparison with literature BNF15
SMILES,IC50 [1],IC50 [2],CC50 [3],IC50 [4],CC50 [5],fold less active than BNF15 against M. tuberculosis (M. tuberculosis H37Rv)
"CC(C)(C)Nc1oc2c(c1-c1ccc(Cl)cc1)C(=O)c1ccccc1C2=O [Compound 9, 2-(tert-Butylamino)-3-(4-chlorophenyl)naphtho[2,3-b]furan-4,9-dione]",> 10 µM,–,–,–,–,–
"CC(C)(C)Nc1oc2c(c1-c1cccc(Br)c1)C(=O)c1ccccc1C2=O [Compound 10, 3-(3-Bromophenyl)-2-(tert-butylamino)naphtho[2,3-b]furan-4,9-dione]",> 10 µM,–,–,–,–,–
"COc1cc(-c2c(NC(C)(C)C)oc3c2C(=O)c2ccccc2C3=O)cc(OC)c1OC [Compound 11, 2-(tert-Butylamino)-3-(3,4,5-trimethoxyphenyl)naphtho[2,3-b]furan-4,9-dione]",> 10 µM,–,–,–,–,–
"COc1ccc(-c2c(NC(C)(C)C)oc3c2C(=O)c2ccccc2C3=O)cc1OC [Compound 12, 2-(tert-Butylamino)-3-(3,4-dimethoxyphenyl)naphtho[2,3-b]furan-4,9-dione]",> 10 µM,–,–,–,–,–
"Cn1ncc2cc(-c3c(NC(C)(C)C)oc4c3C(=O)c3ccccc3C4=O)ccc21 [Compound 13, 2-(tert-Butylamino)-3-(1-methyl-1H-indazol-5-yl)naphtho[2,3-b]furan-4,9-dione]",> 10 µM,–,–,–,–,–
"CC(C)(C)Nc1oc2c(c1-c1cc3ccccc3[nH]1)C(=O)c1ccccc1C2=O [Compound 14, 2-(tert-Butylamino)-3-(1H-indol-2-yl)naphtho[2,3-b]furan-4,9-dione]",> 10 µM,–,–,–,–,–
"CC(C)(C)Nc1oc2c(c1-c1ccc([N+](=O)[O-])o1)C(=O)c1ccccc1C2=O [Compound 15, 2-(tert-Butylamino)-3-(5-nitrofuran-2-yl)naphtho[2,3-b]furan-4,9-dione]",> 10 µM,–,–,–,–,–
"CC(C)(C)Nc1oc2c(c1C1CCN(C(=O)OC(C)(C)C)CC1)C(=O)c1ccccc1C2=O [Compound 16, tert-Butyl 4-(2-(tert-Butylamino)-4,9-dioxo-4,9-dihydronaphtho[2,3-b]furan-3-yl)piperidine-1-carboxylate]",> 10 µM,6.97 µM,49.2 µM,< 10 µM,–,–
"CC(C)(C)Nc1oc2c(c1C1CCN(Cc3ccccc3)CC1)C(=O)c1ccccc1C2=O [Compound 17, 3-(1-Benzylpiperidin-4-yl)-2-(tert-butylamino)naphtho[2,3-b]furan-4,9-dione]",2.5 µM,–,–,–,86 µM,about 7 fold
"O=C1c2ccccc2C(=O)c2c1oc(NC1CCCCC1)c2-c1ccc(Cl)cc1 [Compound 18, 3-(4-Chlorophenyl)-2-(cyclohexylamino)naphtho[2,3-b]furan-4,9-dione]",11 µM,9.41 µM,54.2 µM,< 10 µM,50 µM,–
"COc1cc(-c2c(NC3CCCCC3)oc3c2C(=O)c2ccccc2C3=O)cc(OC)c1OC [Compound 19, 2-(Cyclohexylamino)-3-(3,4,5-trimethoxyphenyl)naphtho[2,3-b]furan-4,9-dione]",6 µM,–,–,–,> 100 µM,–
"Cn1ncc2cc(-c3c(NC4CCCCC4)oc4c3C(=O)c3ccccc3C4=O)ccc21 [Compound 20, 2-(Cyclohexylamino)-3-(1-methyl-1H-indazol-5-yl)naphtho[2,3-b]furan-4,9-dione]",10 µM,–,–,–,–,–
"O=C1c2ccccc2C(=O)c2c1oc(NC1CCCCC1)c2-c1ccc([N+](=O)[O-])o1 [Compound 21, 2-(Cyclohexylamino)-3-(5-nitrofuran-2-yl)naphtho[2,3-b]furan-4,9-dione]",> 10 µM,–,–,–,–,–
"O=C1c2ccccc2C(=O)c2c1oc(NC1CCCCC1)c2C1CCN(Cc2ccccc2)CC1 [Compound 22, 3-(1-Benzylpiperidin-4-yl)-2-(cyclohexylamino)naphtho[2,3-b]furan-4,9-dione]",3.6 µM,–,–,–,36 µM,–
"CCCCNc1oc2c(c1-c1ccc(Cl)cc1)C(=O)c1ccccc1C2=O [Compound 23, 2-(Butylamino)-3-(4-chlorophenyl)naphtho[2,3-b]furan-4,9-dione]",> 10 µM,–,–,–,–,–
"CCCCNc1oc2c(c1-c1cc(OC)c(OC)c(OC)c1)C(=O)c1ccccc1C2=O [Compound 24, 2-(Butylamino)-3-(3,4,5-trimethoxyphenyl)naphtho[2,3-b]furan-4,9-dione]",9 µM,–,–,–,> 100 µM,–
"CCCCNc1oc2c(c1-c1ccc([N+](=O)[O-])o1)C(=O)c1ccccc1C2=O [Compound 26, 2-(Butylamino)-3-(5-nitrofuran-2-yl)naphtho[2,3-b]furan-4,9-dione]",> 10 µM,–,–,–,–,–
"CCCCNc1oc2c(c1C1CCN(Cc3ccccc3)CC1)C(=O)c1ccccc1C2=O [Compound 27, 3-(1-Benzylpiperidin-4-yl)-2-(butylamino)naphtho[2,3-b]furan-4,9-dione]",4 µM,–,–,–,24 µM,–
"CC(C)(C)NC=C1C(=O)C(=O)c2ccccc2C1=O [Compound 28, 3-((tert-Butylamino)methylene)naphthalene-1,2,4(3H)-trione]",1.4 µM,3.5 µM,> 100 µM,< 10 µM,> 50 µM,–
"CCCCNC=C1C(=O)C(=O)c2ccccc2C1=O [Compound 29, 3-((Butylamino)methylene)naphthalene-1,2,4(3H)-trione]",1.9 µM,6.33 µM,46.5 µM,< 10 µM,> 50 µM,–
"O=C1C(O)=C([C@H]2CC[C@H](c3ccc(Cl)cc3)CC2)C(=O)c2ccccc21 [atovaquone (7), atovaquone, reference compound]",0.001 µM,11.1 µM,44 µM,–,6 µM,–
"O=C1C=C(O)C(=O)c2ccccc21 [lawsone (1), 2-hydroxy-1,4-naphthoquinone, reference compound]",> 10 µM,6.27 µM,44 µM,–,–,–
"CCCCCCCCCCCCCCCCOP(=O)([O-])OCC[N+](C)(C)C [miltefosine, reference compound]",–,1.46 µM,22.6 µM,–,–,–
